Laboratory results from ChEMBL document CHEMBL4346661, “Design, synthesis and evaluation of novel diaryl-1,5-diazoles derivatives bearing morpholine as potent dual COX-2/5-LOX inhibitors and antitumor agents” (Eur J Med Chem, 2019).
pIC50: −log10 of the molar value.

What was measured:
[1] = tested on: B16-F10; assay: Induction of cell cycle arrest in mouse B16F10 cells assessed as cell accumulation at G2 phase at 3.125 uM incubated for 48 hrs by propidium iodide staining-based flow cytometric analysis (reference value: 22.43%); assay type: functional
[2] = tested on: B16-F10; assay: Induction of apoptosis in mouse B16F10 cells assessed as necrosis cells at 25 uM incubated for 48 hrs by Annexin-V-FITC/propidium iodide staining-based flow cytometric analysis (reference value: 0.186%); assay type: functional
Procedure, shortened: (§1)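 F10 cells were exposed to 0, 3.125, 6.25, 12.5 or 25 µM for 48 h. Cells were stained with Annexin V/PI and read by flow cytometry. Data are mean ± SD of three independent experiments.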

[3] = tested on: B16-F10; assay: Induction of apoptosis in mouse B16F10 cells assessed as late apoptosis cells at 12.5 uM incubated for 48 hrs by Annexin-V-FITC/propidium iodide staining-based flow cytometric analysis (reference value: 2.88%); assay type: functional; procedure, shortened: as §1
[4] = molecular target: T1, Prostaglandin G/H synthase 2 (Homo sapiens, UniProt P35354); assay: Inhibition of COX2 (unknown origin) using arachidonic acid as substrate incubated for 10 mins by Ellman's reagent based COX-1/COX-2 ELISA assay
T1 sequence (P35354 whole entry): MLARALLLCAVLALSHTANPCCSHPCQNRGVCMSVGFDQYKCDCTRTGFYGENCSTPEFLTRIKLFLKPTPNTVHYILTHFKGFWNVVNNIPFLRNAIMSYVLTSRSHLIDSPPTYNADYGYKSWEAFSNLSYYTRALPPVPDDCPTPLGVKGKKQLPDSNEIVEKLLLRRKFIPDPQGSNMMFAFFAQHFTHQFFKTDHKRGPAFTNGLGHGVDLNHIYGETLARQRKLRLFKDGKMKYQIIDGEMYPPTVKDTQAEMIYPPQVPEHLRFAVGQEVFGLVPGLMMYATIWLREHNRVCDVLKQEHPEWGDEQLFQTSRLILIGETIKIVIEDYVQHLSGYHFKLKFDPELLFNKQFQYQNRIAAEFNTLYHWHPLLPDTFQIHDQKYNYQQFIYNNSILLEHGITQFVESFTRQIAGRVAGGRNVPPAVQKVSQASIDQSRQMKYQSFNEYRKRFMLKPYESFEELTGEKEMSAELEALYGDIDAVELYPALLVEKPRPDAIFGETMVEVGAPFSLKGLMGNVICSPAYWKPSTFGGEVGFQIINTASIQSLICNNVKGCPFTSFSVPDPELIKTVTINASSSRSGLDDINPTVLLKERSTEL

[5] = tested on: B16-F10; assay: Induction of apoptosis in mouse B16F10 cells assessed as early apoptosis cells at 3.125 uM incubated for 48 hrs by Annexin-V-FITC/propidium iodide staining-based flow cytometric analysis (reference value: 2.93%); assay type: functional; procedure, shortened: as §1
[6] = species on record: Homo sapiens; assay: Selectivity index, ratio of IC50 for COX1 (unknown origin) to IC50 for COX2 (unknown origin)
Procedure, shortened: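 Ratio of COX-1 IC50 to COX-2 IC50, from human COX-1 and human COX-2 inhibitor screening assay kits. Each IC50 is the concentration giving 50% enzyme inhibition, taken as the mean of four determinations.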

[7] = tested on: B16-F10; assay: Induction of apoptosis in mouse B16F10 cells assessed as late apoptosis cells at 3.125 uM incubated for 48 hrs by Annexin-V-FITC/propidium iodide staining-based flow cytometric analysis (reference value: 2.88%); assay type: functional; procedure, shortened: as §1
[8] = tested on: B16-F10; assay: Induction of apoptosis in mouse B16F10 cells assessed as early apoptosis cells at 12.5 uM incubated for 48 hrs in presence of apoptosis inhibitor z-VAD-fmk by Annexin-V-FITC/propidium iodide staining-based flow cytometric analysis (reference value: 3.83%); assay type: functional
[9] = tested on: B16-F10; assay: Induction of cell cycle arrest in mouse B16F10 cells assessed as cell accumulation at G2 phase at 6.25 uM incubated for 48 hrs by propidium iodide staining-based flow cytometric analysis (reference value: 22.43%); assay type: functional
[10] = tested on: B16-F10; assay: Induction of apoptosis in mouse B16F10 cells assessed as necrosis cells at 6.25 uM incubated for 48 hrs in presence of apoptosis inhibitor z-VAD-fmk by Annexin-V-FITC/propidium iodide staining-based flow cytometric analysis (reference value: 0.558%); assay type: functional
[11] = tested on: MCF7; assay: Antiproliferative activity against human MCF7 cells incubated for 48 hrs by MTT assay; assay type: functional, cell-based; conditions: MCF7, 48 h
Procedure, shortened: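 MTT assay on F10 (murine melanoma), HeLa, A549, MCF-7 and 293T (human renal epithelium) cells. IC50 given as mean ± SD of three independent experiments.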

[12] = tested on: B16-F10; assay: Induction of apoptosis in mouse B16F10 cells assessed as necrosis cells at 3.125 uM incubated for 48 hrs in presence of apoptosis inhibitor z-VAD-fmk by Annexin-V-FITC/propidium iodide staining-based flow cytometric analysis (reference value: 0.558%); assay type: functional
[13] = tested on: B16-F10; assay: Induction of apoptosis in mouse B16F10 cells assessed as late apoptosis cells at 12.5 uM incubated for 48 hrs in presence of apoptosis inhibitor z-VAD-fmk by Annexin-V-FITC/propidium iodide staining-based flow cytometric analysis (reference value: 3.13%); assay type: functional
[14] = tested on: B16-F10; assay: Induction of apoptosis in mouse B16F10 cells assessed as late apoptosis cells at 3.125 uM incubated for 48 hrs in presence of apoptosis inhibitor z-VAD-fmk by Annexin-V-FITC/propidium iodide staining-based flow cytometric analysis (reference value: 3.13%); assay type: functional
[15] = tested on: B16-F10; assay: Induction of apoptosis in mouse B16F10 cells assessed as viable cells at 3.125 uM incubated for 48 hrs in presence of apoptosis inhibitor z-VAD-fmk by Annexin-V-FITC/propidium iodide staining-based flow cytometric analysis (reference value: 92.5%); assay type: functional; conditions: B16-F10, 48 h, read-out: Activity
[16] = tested on: B16-F10; assay: Induction of apoptosis in mouse B16F10 cells assessed as early apoptosis cells at 25 uM incubated for 48 hrs by Annexin-V-FITC/propidium iodide staining-based flow cytometric analysis (reference value: 2.93%); assay type: functional; procedure, shortened: as §1
[17] = tested on: B16-F10; assay: Induction of apoptosis in mouse B16F10 cells assessed as early apoptosis cells at 25 uM incubated for 48 hrs in presence of apoptosis inhibitor z-VAD-fmk by Annexin-V-FITC/propidium iodide staining-based flow cytometric analysis (reference value: 3.83%); assay type: functional
[18] = tested on: B16-F10; assay: Induction of apoptosis in mouse B16F10 cells assessed as early apoptosis cells at 12.5 uM incubated for 48 hrs by Annexin-V-FITC/propidium iodide staining-based flow cytometric analysis (reference value: 2.93%); assay type: functional; procedure, shortened: as §1
[19] = tested on: B16-F10; assay: Induction of apoptosis in mouse B16F10 cells assessed as necrosis cells at 12.5 uM incubated for 48 hrs by Annexin-V-FITC/propidium iodide staining-based flow cytometric analysis (reference value: 0.186%); assay type: functional; procedure, shortened: as §1
[20] = tested on: B16-F10; assay: Induction of apoptosis in mouse B16F10 cells assessed as early apoptosis cells at 3.125 uM incubated for 48 hrs in presence of apoptosis inhibitor z-VAD-fmk by Annexin-V-FITC/propidium iodide staining-based flow cytometric analysis (reference value: 3.83%); assay type: functional
[21] = tested on: B16-F10; assay: Antitumor activity against mouse B16F10 cells implanted in nude mouse assessed as tumor weight at 40 mg/kg, ip administered once per 2 days for 14 days by caliper method (reference value: 1.24g); assay type: functional
Procedure, shortened: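 Nude mice were given 5×10^6 F10 cells subcutaneously in the right flank. At about 100 mm3, 24 mice were randomized into four groups of vehicle or compound. Dosing was intraperitoneal every two days for two weeks. Tumor volume was recorded every other day. Tumors were excised and weighed after the last treatment, and body weight was monitored.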

NS(=O)(=O)c1ccc(-n2nc(C(=O)NCCCN3CCOCC3)cc2-c2ccc(C(F)(F)F)cc2)cc1
Activity [1]: 28.69% | Activity [2]: 1.33% | Activity [3]: 5.09% | pIC50 [4]: 6.77 | Activity [5]: 7.97% | Ratio IC50 [6]: 189 | Activity [7]: 4.9% | Activity [8]: 6.13% | Activity [9]: 31.04% | Activity [10]: 0.155% | pIC50 [11]: 5.12 | Activity [12]: 0.23% | Activity [13]: 9.78% | Activity [14]: 4.52% | viability at 3.125 µM [15]: 90.9% | Activity [16]: 40.8% | Activity [17]: 11.3% | Activity [18]: 20.5% | Activity [19]: 0.685% | Activity [20]: 4.31% | Activity [21]: 0.48 g
